This is a sample that favours compounds with a hit; in the whole collection about 1.8% have one here.
TDP2 absorb – blocks human TDP2 phosphodiesterase activity; AID 720702; inhibition, % at 12.8 µM; recombinant TDP2, T5PNP hydrolysis, p-nitrophenol absorbance 415 nm; actives 0.34% (n = 370,000);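 active means inhibition above the mean of all tested compounds plus 3 SD, set per campaign, cut at about 25% in these data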
Target sequence (O95551 whole entry, looked up): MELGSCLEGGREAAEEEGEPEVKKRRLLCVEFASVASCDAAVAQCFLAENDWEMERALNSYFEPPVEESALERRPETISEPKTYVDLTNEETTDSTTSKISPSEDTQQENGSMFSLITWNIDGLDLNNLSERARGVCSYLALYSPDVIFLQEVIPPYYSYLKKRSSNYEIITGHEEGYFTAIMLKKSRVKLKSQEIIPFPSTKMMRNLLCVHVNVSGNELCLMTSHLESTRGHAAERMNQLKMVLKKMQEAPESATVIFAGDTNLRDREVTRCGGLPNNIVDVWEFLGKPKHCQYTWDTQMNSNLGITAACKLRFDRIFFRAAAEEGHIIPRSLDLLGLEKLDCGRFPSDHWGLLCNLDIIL
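Assay system: Recombinant human TDP2 | Quantity: 120 nM TDP2 per well | Incubation: 2 h at 37 °C | Signal: Epi absorbance | Evaluation: Percent inhibition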
LEDGF integ inh – blocks HIV-1 LEDGF/p75-dependent DNA integration; actives 0.64% (n = 370,000); inhibition, % at 3.7 µM; TR-FRET IN-LEDGF/p75 DNA integration, Eu/Cy5;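 active means inhibition above the screen-wide mean plus 3 SD, cut at about 13% in these data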;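 further: signal is the Cy5 over europium emission ratio at 671 and 618 nm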
MBD2 DNA inh – MBD2-methylated oligo binding inhibition | AID 686964 | actives 0.31% (n = 370,000) | Q9UBB5 | inhibition, % at 4.4 µM | TR-FRET, MBD2 binding to methylated oligonucleotide; in the data active means inhibition above about 13%
Casp6 inh – caspase-6 (human) enzyme inhibition; P55212; purified caspase-6, Z-VEID-R110 cleavage fluorescence; inhibition, % at 12.5 µM; actives 0.53% (n = 350,000);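 active means mean inhibition across replicates at least about 35%, with every replicate also reaching that limit, limit read from the data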
Target sequence (P55212 24-179 limits assumed): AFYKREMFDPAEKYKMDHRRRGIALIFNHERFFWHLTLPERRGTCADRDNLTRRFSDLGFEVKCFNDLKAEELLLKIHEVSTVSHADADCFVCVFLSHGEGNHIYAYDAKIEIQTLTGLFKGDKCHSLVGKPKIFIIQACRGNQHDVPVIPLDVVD
Target sequence (P55212 194-293 limits assumed): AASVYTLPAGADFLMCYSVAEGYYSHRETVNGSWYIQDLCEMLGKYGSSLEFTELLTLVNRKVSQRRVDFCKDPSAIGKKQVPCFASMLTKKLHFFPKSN
UHRF1 MBD2 ctr – human UHRF1 methylated DNA binding inhibitors; Q96T88; UHRF1 binding to methylated oligo, TR-FRET; inhibition, % at 4.4 µM; actives 0.75% (n = 370,000); in the data active means inhibition above about 21%;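 further: UHRF1 SRA domain binding a hemimethylated CpG hairpin DNA probe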
NSD2 inh – NSD2 (human) methyltransferase inhibition. O96028. inhibition, % at 12.5 µM. actives 0.54% (n = 310,000). NSD2 peptide methylation, AlphaScreen, 120 min; in the data active means inhibition above about 50%
Hits are given with their value; - = inactive; . = not tested or not shown.

SMILES	TDP2 absorb	LEDGF integ inh	MBD2 DNA inh	Casp6 inh	UHRF1 MBD2 ctr	NSD2 inh
COc1cc(/C=C2\CC/C(=C\c3cc(OC)c(O)c(OC)c3)C2=O)cc(OC)c1O	-	34	-	49	-	62
CC(NC(=O)c1ccc(CS(=O)(=O)c2cccc(C(F)(F)F)c2)o1)c1ccc2c(c1)OCCO2 (stereo not drawn)	-	-	-	.	42	-
Cc1[nH]n(S(=O)(=O)c2ccccc2)c(=O)c1N=Nc1cccc(Cl)c1	-	-	-	-	33.6	-
CCCN(C)C1CN(Cc2cn(Cc3cc(C)cc(C)c3)nn2)S(=O)(=O)C1 (stereo not drawn)	-	-	-	-	22	.
O=C(O)c1ccc(N2C(=O)c3cccc4c(C(=O)O)ccc(c34)C2=O)cc1	-	-	-	53	24	-
C[C@H]1CN([C@@H](C)CO)S(=O)(=O)c2ccc(/C=C/c3ccccc3)cc2O[C@H]1CN(C)C(=O)NC1CCCC1	.	.	.	-	.	.
COc1cccc(Oc2ccc(OC)cc2C(=O)O)c1	-	-	-	-	26	-
COc1ccc(N2C(=O)[C@@H]3[C@H](C2=O)[C@H]2c4ccccc4C=CN2[C@@H]3C(=O)Nc2ccccc2)cc1	-	-	-	.	-	-
CC(C)NC(=O)N[C@@H]1C=C[C@H](CC(=O)NCc2ccc(Oc3ccccc3)cc2)O[C@H]1CO	.	.	.	-	.	.
CCCCNC(=O)C1C(c2ccc(C(F)(F)F)cc2)=Nc2ccccc2N1C(=O)c1ccc2nc(C)[nH]c2c1 (stereo not drawn)	-	-	-	40	-	.
Cc1ccccc1N(C)S(=O)(=O)c1nnc(NC(=O)c2ccco2)s1	-	-	-	69.4	-	-
COc1ccc(NC(=O)CN(C)C(=O)c2cc(-c3ccco3)nc3ccccc23)cc1	-	-	-	-	29	-
COc1ccc(S(N)(=O)=O)cc1C(=O)N1CCCC1	-	-	-	.	-	-
C[C@H]1CN([C@@H](C)CO)C(=O)c2cc(NC(=O)Nc3ccc(C(F)(F)F)cc3)ccc2O[C@H]1CN(C)Cc1ccccc1	.	.	.	-	.	.
Cn1c(C(=O)N2CCCC(C(=O)NCCCSC3CCCCC3)C2)cc2sccc21 (stereo not drawn)	-	-	-	.	61	-
CCc1nc2c(OCc3ccc(Cl)cc3)cccn2c1N(C=O)Cc1ccccc1	-	-	-	-	-	-
COCCNC(=O)C[C@H]1CC[C@@H]2[C@H](COc3ccc(NC(=O)Nc4ccccc4)cc3C(=O)N2C)O1	.	.	.	-	.	.
COc1ccc(C(=O)Nc2ccccc2NC(=O)c2ccc(OC)c(OC)c2)cc1OC	.	.	.	.	.	-
CC(C)NC(=O)Nc1ccc2c(c1)C(=O)N([C@@H](C)CO)C[C@@H](C)[C@H](CN(C)Cc1ccncc1)OCCCC[C@@H](C)O2	.	.	.	-	.	.
O=C(O)c1ccccc1NS(=O)(=O)c1ccc(NN=Cc2ccccc2F)c([N+](=O)[O-])c1	-	-	-	41	33	-
N#C/C(=N/Nc1ccc(OC(F)(F)F)cc1)C(N)=S	-	-	-	-	31	-
O=C(O)c1ccc2c3c(cccc13)C(=O)N(c1ccccc1)C2=O	-	-	-	50	-	-
CCOC(=O)c1[nH]c(C)c(C(=O)OCc2c(C)noc2C)c1C	-	-	-	.	22	-
COc1ccc(N(C)C(=O)Nc2ccc3c(c2)nnn3C)cc1	-	-	-	-	-	-
O=C(C[C@@H]1CC[C@@H](NC(=O)C2CC2)[C@@H](CO)O1)NCC1CC1	.	.	.	-	.	.
SMILES	TDP2 absorb	LEDGF integ inh	MBD2 DNA inh	Casp6 inh	UHRF1 MBD2 ctr	NSD2 inh
COc1ccc(NS(=O)(=O)c2cccc(C(=O)NCC3(N4CCCCC4)CCCCC3)c2)cc1	-	-	-	-	25	-
C[C@@H]1CN([C@H](C)CO)C(=O)c2cccc(NC(=O)NC3CCCCC3)c2O[C@@H]1CN(C)C	.	.	.	-	.	.
C[C@H]1COc2cc(N3CC[C@H](O)C3)ccc2S(=O)(=O)N1	-	-	-	-	62	.
Cc1cc(NS(=O)(=O)c2ccc(NC(=O)NC(C)(C(F)(F)F)C(F)(F)F)cc2)no1	-	-	-	.	20.9	-
O=C(C[C@@H]1C=C[C@H](NC(=O)C2CCOCC2)[C@@H](CO)O1)NCc1ccccc1Cl	.	.	.	-	.	.
Cc1ccc(SCCNC(=O)/C=C/c2ccc(Cl)cc2)cc1	-	-	-	.	-	-
O=C(c1ccc(F)cc1)N1CC(=O)N2[C@H](CO)[C@@H](c3ccc(C#CC4CCCCC4)cc3)[C@@H]2C1	.	.	.	-	.	.
CNc1ccc(Br)cc(C(=O)/C=C/c2cccc(OC)c2)c1=O	-	-	-	.	-	-
COC(=O)CCCn1cc(CN2CC(N3CCN(C)CC3)CS2(=O)=O)nn1 (stereo not drawn)	-	-	-	-	24	.
CO[C@H]1CN(C)C(=O)c2ccc(NC(=O)c3cccc(Oc4ccccc4)c3)cc2OC[C@H](C)NC[C@@H]1C	.	.	.	-	.	.
Cc1ccc(C(=O)OCC(=O)NCCNC(=O)COC(=O)c2ccc(C)s2)s1	-	-	-	-	30	-
Cc1nc(C)c(-c2csc(Nc3cccc(O)c3)n2)s1	-	-	-	-	-	-
CCC(=O)Nc1ccc2c(c1)nc(CCN1CCC(C)CC1)n2C	-	-	-	-	-	-
O=S(=O)(c1ccc2c(c1)OCCO2)N1CCN(S(=O)(=O)c2c(F)cc(F)cc2F)CC1	-	-	-	-	29	.
CSCc1c(C(=O)OCC(=O)c2ccc[nH]2)oc2ccccc12	-	19	-	-	-	-
COc1ccc(NC(=O)N2CCCC2C(=O)NC23CC4CC(CC(C4)C2)C3)cc1 (stereo not drawn)	-	-	-	-	-	-
CC[C@@]1(C(=O)OC)N[C@H](CN(C)C(=O)Nc2ccc(C(F)(F)F)cc2)[C@@H]2C(=O)N(C)C(=O)[C@@H]21	-	-	-	-	22	.
Cc1nc(NC(=O)COC(=O)[C@@H](NC(=O)c2ccco2)C(C)C)c(Cl)cc1Cl	-	-	-	-	42	-
O=C(C[C@@H]1CC[C@H](NC(=O)c2cccnc2)[C@H](CO)O1)NCCN1CCCCC1	.	.	.	-	.	.
C[C@H]1CN([C@@H](C)CO)C(=O)c2cccc(NC(=O)c3ccc(-c4nccs4)cc3)c2O[C@H]1CN(C)S(=O)(=O)c1cccs1	.	.	.	-	.	.
COc1ccc(NC(=S)N(CCCN2CCC(C)CC2)Cc2cccs2)cc1	-	-	-	-	-	-
CN1c2ccc(-c3ccccc3F)cc2[C@@H]2[C@@H](CCN2C(=O)NC2CCCCC2)[C@@H]1CO	.	.	.	-	.	.
Cc1ccc(NC(=O)COc2ccc3oc4c(c3c2)CCCC4)nc1	-	-	-	.	25.5	-
COc1cc2cc(C)c(SCC(=O)N3c4ccccc4Sc4ccccc43)nc2cc1OC	.	.	.	.	.	-
CCn1cc(CCC(=O)NCc2ccccc2OC)c2ccccc21	-	-	-	-	21.8	-
SMILES	TDP2 absorb	LEDGF integ inh	MBD2 DNA inh	Casp6 inh	UHRF1 MBD2 ctr	NSD2 inh
CC(C)c1ccc(/C=C2\C(=O)N(CCN3CCOCC3)C(=S)N2C)cc1	-	-	-	.	22	-
COc1ccc(OC)c(NC(=O)C2(C)CCN2C(=O)CCC2CCCC2)c1 (stereo not drawn)	-	-	-	-	-	-
CN(C)CC(=O)N[C@H]1CC[C@@H](CC(=O)NCc2ccc(Cl)cc2)O[C@@H]1CO	.	.	.	-	.	.
COc1ccc(OC)c(NC(=O)C2COc3ccccc3O2)c1 (stereo not drawn)	-	-	-	.	-	-
CCNc1ccc2noc3c2c1C(=O)c1ccccc1-3	-	-	-	.	-	-
O=C(O)c1ccc(NC(=O)C2CCN(S(=O)(=O)c3ccc4c(c3)OCCO4)CC2)cc1	-	-	-	-	-	-

Assay outcomes: PubChem BioAssay, several laboratories
